Experimental data taken from ChEMBL document CHEMBL1649441, “Potency and bactericidal activity of iclaprim against recent clinical gram-positive isolates” (2009).

How the values were obtained:
Staphylococcus aureus [1] = experiment: Antibacterial activity against Methicillin-sensitive Staphylococcus aureus assessed as inhibition of bacterial growth at 0.015 ug/ml by CLSI broth microdilution method; assay type: functional
Staphylococcus aureus [2] = experiment: Antibacterial activity against Methicillin-sensitive Staphylococcus aureus assessed as inhibition of bacterial growth at <= 0.008 ug/ml by CLSI broth microdilution method; assay type: functional
Procedure, shortened: (§1)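 Recent clinical isolates from skin/soft tissue, bloodstream and respiratory specimens. Tested by broth microdilution per CLSI M7-A7 and M100-S18, with the appropriate quality controls. The thymidine content of the test medium was assessed to rule out artifactual inhibition.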

Staphylococcus aureus [3] = experiment: Antibacterial activity against Methicillin-resistant Staphylococcus aureus assessed as inhibition of bacterial growth at 0.03 ug/ml by CLSI broth microdilution method; assay type: functional; procedure, shortened: as §1
[4] = system: Streptococcus sp. 'group A'; experiment: Antibacterial activity against Beta-hemolytic Streptococcus group A assessed as inhibition of bacterial growth at 0.015 ug/ml by CLSI broth microdilution method; assay type: functional
Procedure, shortened: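 Clinical isolates from skin/soft tissue, bloodstream and respiratory specimens were tested by broth microdilution per CLSI M7-A7 and M100-S18, with quality controls. Values are the number of isolates inhibited at each concentration, or MIC / percent susceptible. Highest concentration tested was 8 µg/ml for iclaprim and trimethoprim-sulfamethoxazole, and 64 µg/ml for trimethoprim.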

[5] = system: Streptococcus sp. 'group A'; experiment: microbe, parasite or virus in culture; details: read-out: INH
Enterococcus faecium [6] = experiment: microbe, parasite or virus in culture; details: read-out: INH
[7] = system: Streptococcus sp. 'group B'; experiment: microbe, parasite or virus in culture; details: read-out: INH
Staphylococcus aureus [8] = experiment: microbe, parasite or virus in culture; details: read-out: INH
[9] = system: Streptococcus sp. 'group B'; experiment: microbe, parasite or virus in culture; details: read-out: INH; remark: listed apart in the source
Enterococcus faecium [10] = experiment: microbe, parasite or virus in culture; details: read-out: INH; remark: listed apart in the source

COc1cc(Cc2cnc(N)nc2N)c2c(c1OC)OC(C1CC1)C=C2 (stereo not given)
inhibition at 0.015 µg/mL (Staphylococcus aureus [1]): 0.3% | inhibition (INH) (Staphylococcus aureus [2]): 0.1% | inhibition at 0.03 µg/mL (Staphylococcus aureus [3]): 12.8% | inhibition at 0.015 µg/mL [4]: 77.6%

COc1cc(Cc2cnc(N)nc2N)cc(OC)c1OC [TRIMETHOPRIM]
inhibition at 16 µg/mL [5]: 100% | inhibition at 32 µg/mL (Enterococcus faecium [6]): 55.1% | inhibition at 64 µg/mL [7]: 100% | inhibition at 64 µg/mL (Staphylococcus aureus [8]): 94.6% | inhibition at 16 µg/mL [9]: 100% | inhibition at 64 µg/mL (Enterococcus faecium [10]): 60.7%
